Measured values published in ChEMBL document CHEMBL1129453, “3-amino-3,4-dihydro-2H-1-benzopyran derivatives as 5-HT1A receptor ligands and potential anxiolytic agents. 2. Synthesis and quantitative structure-activity relationship studies of spiro[pyrrolidine- and piperidine-2,3'(2'H)-benzopyrans]” (J Med Chem, 1996).

Molecular target: T1, 5-hydroxytryptamine receptor 1B (Rattus norvegicus, UniProt P28564)
Test: Binding affinity to 5-HT1B receptors using rat cortex+striatum + globus pallidus,[3H]-5-OH-tryptamine, and serotonin for NSB
How it was run: (§1)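 Membranes from rat cortex plus striatum plus globus pallidus; [3H]-5-OH-tryptamine as radioligand at roughly its KD; serotonin defines nonspecific binding. Competition binding; IC50 taken as concentration inhibiting 50% of specific binding.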

T1 sequence (P28564 whole entry): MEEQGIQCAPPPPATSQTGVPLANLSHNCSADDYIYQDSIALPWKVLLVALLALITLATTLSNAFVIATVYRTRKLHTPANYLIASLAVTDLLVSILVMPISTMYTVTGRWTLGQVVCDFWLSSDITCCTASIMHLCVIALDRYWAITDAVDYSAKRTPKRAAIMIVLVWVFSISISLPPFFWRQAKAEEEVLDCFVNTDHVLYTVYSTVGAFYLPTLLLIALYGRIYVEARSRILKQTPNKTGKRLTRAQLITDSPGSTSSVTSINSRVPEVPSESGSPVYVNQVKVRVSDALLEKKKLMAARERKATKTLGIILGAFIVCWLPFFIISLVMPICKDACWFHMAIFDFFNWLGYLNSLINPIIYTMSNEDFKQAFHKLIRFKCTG

SMILES | IC50 [µM]
COc1cccc2c1CC1(CCCCN1CCCCN1C(=O)CC3(CCCC3)CC1=O)CO2 (configuration not stated) | 2.21
CCCN1CCCC12COc1cccc(OC)c1C2 (configuration not stated) | 11
COc1cccc2c1CC1(CCCN1CCCCN1C(=O)CC3(CCCC3)CC1=O)CO2 (stereo in doubt; 11a) | 3.8

Molecular target: not listed separately
Test: Displacement of [3H]raclopride from Dopamine receptor […] of calf striatum
Design: species or system Bos taurus
How it was run: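 Calf striatum; [3H]raclopride at about its KD; haloperidol for nonspecific binding. Competition assay reporting IC50 (50% inhibition of specific binding).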

SMILES | IC50 [µM]
COc1cccc2c1CC1(CCCCN1CCCCNC(=O)c1ccc(F)cc1)CO2 (configuration not stated) | 38.3
COc1cccc2c1CC1(CCCCN1CCCCN1C(=O)CC3(CCCC3)CC1=O)CO2 (configuration not stated) | 23.4
CCCN1CCCC12COc1cccc(OC)c1C2 (configuration not stated) | 120
O=C1CC2(CCCC2)CC(=O)N1CCCCN1CCN(c2ncccn2)CC1 [BUSPIRONE] | 270

Molecular target: T1, 5-hydroxytryptamine receptor 1B
Test: Compound was evaluated for binding affinity on 5-HT1B receptors using rat cortex+striatum+ globus pallidus,[ 3H]-5-OH-tryptamine, and serotonin for NSB.
Assay type: tissue-based
How it was run: as §1

SMILES | IC50 [µM]
COc1cccc2c1CC1(CCCCN1CCCCNC(=O)c1ccc(F)cc1)CO2 (configuration not stated) | 11.2

Molecular target: D(2) dopamine receptor (Bos taurus, UniProt P20288)
Sequence (P20288 whole entry): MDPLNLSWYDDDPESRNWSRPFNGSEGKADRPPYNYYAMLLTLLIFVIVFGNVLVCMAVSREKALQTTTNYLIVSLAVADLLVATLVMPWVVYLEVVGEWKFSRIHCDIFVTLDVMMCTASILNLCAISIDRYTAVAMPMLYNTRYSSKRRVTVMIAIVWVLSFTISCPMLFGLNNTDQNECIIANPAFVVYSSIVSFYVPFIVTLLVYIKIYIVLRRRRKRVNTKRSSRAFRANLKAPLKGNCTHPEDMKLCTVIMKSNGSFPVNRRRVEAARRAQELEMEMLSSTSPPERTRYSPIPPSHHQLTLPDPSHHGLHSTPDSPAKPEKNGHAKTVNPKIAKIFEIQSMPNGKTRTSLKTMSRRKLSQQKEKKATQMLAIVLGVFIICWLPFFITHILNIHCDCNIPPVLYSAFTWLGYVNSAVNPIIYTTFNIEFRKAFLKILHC
Test: Displacement of [3H]SDZ-205-501 from Dopamine receptor D2 in calf caudate nucleus.
How it was run: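 Calf caudate nucleus; [3H]SDZ205-501 near its KD; butaclamol for nonspecific binding. Competition binding; IC50 for 50% inhibition of specific binding.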

SMILES | IC50 [µM]
COc1cccc2c1CC1(CCCCN1CCCCNC(=O)c1ccc(F)cc1)CO2 (configuration not stated) | 4.3
COc1cccc2c1CC1(CCCCN1CCCCN1C(=O)CC3(CCCC3)CC1=O)CO2 (configuration not stated) | 2.84
CCCN1CCCC12COc1cccc(OC)c1C2 (configuration not stated) | 6.55
CCCN(CCCCN1C(=O)CC2(CCCC2)CC1=O)C1COc2cccc(OC)c2C1 (single isomer, unassigned; (+)) | 0.02

Molecular target: not listed separately
Test: Binding affinity to 5-hydroxytryptamine 2 receptor using calf frontal cortex, [3H]- ketanserin, and spiperone for NSB
Design: species or system Bos taurus
How it was run: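 Calf frontal cortex; [3H]ketanserin near its KD; nonspecific binding with spiperone. Competition binding; IC50 = concentration inhibiting 50% of specific binding.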

SMILES | IC50 [µM]
CCCN(CCC)C1COc2cccc(OC)c2C1 (configuration not stated) | 60
COc1cccc2c1CC1(CCCCN1CCCCNC(=O)c1ccc(F)cc1)CO2 (configuration not stated) | 8.39
COc1cccc2c1CC1(CCCCN1CCCCN1C(=O)CC3(CCCC3)CC1=O)CO2 (configuration not stated) | 2.91
CCCN1CCCC12COc1cccc(OC)c1C2 (configuration not stated) | 112
CCCN(CCCCN1C(=O)CC2(CCCC2)CC1=O)C1COc2cccc(OC)c2C1 (single isomer, unassigned; (+)) | 3
CCCN(CCCCN1C(=O)CC2(CCCC2)CC1=O)C1COc2cccc(OC)c2C1 (single isomer, unassigned; (-)) | 5
CCCN(CCCCN1C(=O)CC2(CCCC2)CC1=O)C1COc2cccc(OC)c2C1 (stereo in doubt; 2) | 1
COc1cccc2c1CC1(CCCN1CCCCN1C(=O)CC3(CCCC3)CC1=O)CO2 (stereo in doubt; 11a) | 6.61
CCCN(CCC)C1CCc2cccc(O)c2C1 (configuration not stated) [8-OH-DPAT] | 49
O=C1CC2(CCCC2)CC(=O)N1CCCCN1CCN(c2ncccn2)CC1 [BUSPIRONE] | 10
O=C1c2ccccc2S(=O)(=O)N1CCCCN1CCN(c2ncccn2)CC1 [IPSAPIRONE] | 7.5

Species on record: Rattus norvegicus
Test: Effect of enantiomeric compound on adenylate cyclase activity in rat hippocampus at 10e-7 M
Assay type: functional
How it was run: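 Rat hippocampal membranes incubated 20 min at 30 °C with forskolin 10 μM, [α-32P]ATP 0.1 μM and test compound. Activity measured as conversion to [32P]cAMP (nM/mg protein/20 min), given as % of control. Mean ± standard error of three determinations in two experiments; Student's t-test versus 100%, p < 0.05.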

SMILES | Effect [%]
COc1cccc2c1CC1(CCCN1CCCCN1C(=O)CC3(CCCC3)CC1=O)CO2 (racemic) | 80

Molecular target: T2, 5-hydroxytryptamine receptor 1A (Rattus norvegicus, UniProt P19327)
T2 sequence (P19327 whole entry): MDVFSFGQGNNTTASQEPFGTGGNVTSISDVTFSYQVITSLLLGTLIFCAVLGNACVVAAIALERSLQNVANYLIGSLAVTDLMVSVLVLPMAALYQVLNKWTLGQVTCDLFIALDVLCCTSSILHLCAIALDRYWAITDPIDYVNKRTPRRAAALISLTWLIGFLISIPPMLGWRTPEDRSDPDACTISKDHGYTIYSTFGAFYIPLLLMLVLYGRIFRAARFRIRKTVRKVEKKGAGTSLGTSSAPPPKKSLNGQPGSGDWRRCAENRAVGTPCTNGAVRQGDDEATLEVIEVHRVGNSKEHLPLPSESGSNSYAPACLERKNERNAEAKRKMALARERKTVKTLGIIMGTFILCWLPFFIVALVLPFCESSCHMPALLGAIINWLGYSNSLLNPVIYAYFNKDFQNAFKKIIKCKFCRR
Test: Binding affinity to 5-hydroxytryptamine 1A receptor in rat hippocampus membranes,3H-8-OH-DPAT and buspirone for nonspecific binding (NSB)
Assay type: cell membranes

SMILES | IC50 [µM]
COc1cccc2c1CC1(CCCCN1CCCCNC(=O)c1ccc(F)cc1)CO2 (configuration not stated) | 0.0628
COc1cccc2c1CC1(CCCCN1CCCCN1C(=O)CC3(CCCC3)CC1=O)CO2 (configuration not stated) | 0.00881
CCCN1CCCC12COc1cccc(OC)c1C2 (configuration not stated) | 0.0746
COc1cccc2c1CC1(CCCN1CCCCN1C(=O)CC3(CCCC3)CC1=O)CO2 (stereo in doubt; 11a) | 0.0106

Molecular target: T3, Serotonin 3 receptor (5HT3) (Mus musculus, UniProt Q9JHJ5+P23979)
T3 sequence (Q9JHJ5 whole entry): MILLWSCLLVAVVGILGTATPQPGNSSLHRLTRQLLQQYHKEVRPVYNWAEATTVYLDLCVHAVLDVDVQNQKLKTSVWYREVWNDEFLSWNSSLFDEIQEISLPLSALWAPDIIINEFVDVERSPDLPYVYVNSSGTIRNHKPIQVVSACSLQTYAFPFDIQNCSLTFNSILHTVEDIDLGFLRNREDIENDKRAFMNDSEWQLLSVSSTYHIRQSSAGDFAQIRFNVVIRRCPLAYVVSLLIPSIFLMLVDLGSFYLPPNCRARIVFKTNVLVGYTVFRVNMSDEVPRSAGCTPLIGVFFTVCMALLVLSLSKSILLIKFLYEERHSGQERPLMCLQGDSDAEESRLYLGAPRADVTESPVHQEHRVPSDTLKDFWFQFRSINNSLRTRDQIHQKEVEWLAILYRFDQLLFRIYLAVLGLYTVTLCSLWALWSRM
T3 sequence (P23979 whole entry): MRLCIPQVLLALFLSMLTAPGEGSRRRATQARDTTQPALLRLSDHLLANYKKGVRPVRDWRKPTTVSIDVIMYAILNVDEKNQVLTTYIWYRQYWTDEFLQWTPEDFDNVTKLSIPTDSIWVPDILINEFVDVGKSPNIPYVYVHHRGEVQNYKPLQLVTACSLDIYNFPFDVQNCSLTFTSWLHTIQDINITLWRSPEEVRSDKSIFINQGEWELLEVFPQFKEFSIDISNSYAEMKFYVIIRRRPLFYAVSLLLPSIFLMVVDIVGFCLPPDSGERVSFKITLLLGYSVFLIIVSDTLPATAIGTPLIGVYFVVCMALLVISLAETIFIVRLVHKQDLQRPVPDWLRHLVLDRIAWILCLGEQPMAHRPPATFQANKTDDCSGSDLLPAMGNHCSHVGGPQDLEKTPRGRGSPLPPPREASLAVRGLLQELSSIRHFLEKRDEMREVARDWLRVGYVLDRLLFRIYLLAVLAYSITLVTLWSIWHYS
Test: Displacement of [3H]-BRC 36694 from 5-hydroxytryptamine 3 receptor in NG108-15 cells
Assay type: cell-based
How it was run: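 NG108-15 cells; [3H]-BRC 36694 at approximately its KD; ICS 205930 for nonspecific binding. Competition binding expressed as IC50 against specific binding.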

SMILES | IC50 [µM]
COc1cccc2c1CC1(CCCCN1CCCCNC(=O)c1ccc(F)cc1)CO2 (configuration not stated) | 66.5
COc1cccc2c1CC1(CCCCN1CCCCN1C(=O)CC3(CCCC3)CC1=O)CO2 (configuration not stated) | 41.4
CCCN1CCCC12COc1cccc(OC)c1C2 (configuration not stated) | 3.59
COc1cccc2c1CC1(CCCN1CCCCN1C(=O)CC3(CCCC3)CC1=O)CO2 (stereo in doubt; 11a) | 30.7
